Compound activity from PubChem BioAssay.
Runt-SMMHC FRET = inhibitors of human RUNX1 Runt domain binding to CBFb-SMMHC; AID 1434; Cerulean-Runt/Venus-CBFb-SMMHC FRET ratio 530/480, 1 h; Q01196+Q13951; inhibition, % at 20 µM; hit rate 0.74% among 220,000;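 active means mean inhibition across duplicate retests at 20 µM reaching about 50%, limit read from the data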;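 further: 0% = DMSO wells and 100% = wells with excess untagged CBFb-SMMHC; inhibitors lower the FRET ratio by blocking Runt binding to CBFb-SMMHC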
Tb hexokinase = T. brucei hexokinase 1 inhibition; recombinant TbHK1, G6PDH-coupled NADH A340; inhibition, % at 10 µM; hit rate 0.11% among 220,000;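 active means inhibition of 50% or more in the single-dose primary screen; inactive means inhibition below 50%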
RanGTP-Imp inh = inhibitors of RanGTP-importin-beta interaction, primary screen, biochemical, FRET, CFP-Ran, YFP-importin-beta, homogeneous; inhibition, % (no concentration beside the values); cell-free CFP-Ran/YFP-importin-beta FRET ratio; hit rate 1.1% among 300,000;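 active means more than half of the replicate wells show a fall in the fluorescence ratio signal beyond about 16%, limit read from the data, passing the limit was not always enough; inconclusive means exactly half of the replicate wells pass the set limit; inactive means fewer than half of replicates pass the limit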;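 further: 0% = DMSO wells and 100% = Ran loaded with GDP instead of GTP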
14-3-3 Bad inh = disrupts binding of bovine 14-3-3 zeta to phospho-Bad peptide; P63103; TR-FRET 14-3-3zeta/Dy647-pBad peptide displacement, 1 h; inhibition, % at 21.7 µM; hit rate 0.71% among 220,000;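 active means inhibition above about 70%, limit read from the data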;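 further: 0% = full 14-3-3 plus peptide FRET controls and 100% = background without 14-3-3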
Target sequence (P63103 whole entry, looked up): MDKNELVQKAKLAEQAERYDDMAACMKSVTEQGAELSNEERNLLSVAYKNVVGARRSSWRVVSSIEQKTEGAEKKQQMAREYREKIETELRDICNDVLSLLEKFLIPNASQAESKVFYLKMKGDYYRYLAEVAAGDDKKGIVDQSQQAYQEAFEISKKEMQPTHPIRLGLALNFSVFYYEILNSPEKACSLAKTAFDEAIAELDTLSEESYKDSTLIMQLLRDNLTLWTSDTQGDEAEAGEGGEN
Hck Nef HTS = blocks Nef-activated human Hck kinase; hit rate 0.68% among 220,000; P08631; inhibition, % at 20 µM; Recombinant Hck-YEEI plus Nef, Z-Lyte FRET kinase assay;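 active means Hck-Nef kinase inhibition above about 50%, limit read from the data; inactive means inhibition below that limit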;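 further: 0% = DMSO with Hck plus Nef and 100% = Hck alone without Nef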
Target sequence (P08631 whole entry, looked up): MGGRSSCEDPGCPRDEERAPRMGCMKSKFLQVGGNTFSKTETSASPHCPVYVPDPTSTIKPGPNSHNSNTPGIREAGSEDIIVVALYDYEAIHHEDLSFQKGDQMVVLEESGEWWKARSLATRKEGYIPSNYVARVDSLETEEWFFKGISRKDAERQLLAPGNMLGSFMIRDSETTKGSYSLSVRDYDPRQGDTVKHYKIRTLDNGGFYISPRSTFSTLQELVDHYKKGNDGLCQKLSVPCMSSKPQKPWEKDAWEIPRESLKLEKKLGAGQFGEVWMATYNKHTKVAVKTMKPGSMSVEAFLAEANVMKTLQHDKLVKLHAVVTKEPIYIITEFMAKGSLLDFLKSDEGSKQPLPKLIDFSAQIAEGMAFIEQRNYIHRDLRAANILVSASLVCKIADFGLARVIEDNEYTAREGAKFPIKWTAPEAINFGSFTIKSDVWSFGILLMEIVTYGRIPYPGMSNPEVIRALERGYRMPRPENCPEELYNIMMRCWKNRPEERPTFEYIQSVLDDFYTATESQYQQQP
Runt-CBFb FRET = blocks binding of human RUNX1 Runt domain to CBFb. hit rate 0.46% among 220,000. AID 1496. Cerulean-Runt/Venus-CBFb FRET ratio 530/480, 1 h. inhibition, % at 20 µM. Q01196+Q13951;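 active means inhibition over about 50% at 20 µM in the single-dose screen, limit read from the data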;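 further: 0% = DMSO wells and 100% = excess unlabeled CBFb competitor control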
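test system = Cerulean-Runt domain fusion protein, energy donor | probe or stimulus = Venus-CBFb binding partner, 100 nM | incubation = two 1 h room-temperature incubations shielded from light | detection = fluorescence energy transfer, 422 nm excitation, 530/480 nm emission | measure = loss of energy transfer signal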
Starred values were filed as active, the others as inactive; ? = inconclusive; nt = not tested or not shown; [ ] = dose if it differs, or a comment. Shown are actives, neighbours in structure and some others; about 2.2% of the full set was active somewhere.

SMILES | Runt-SMMHC FRET | Tb hexokinase | RanGTP-Imp inh | 14-3-3 Bad inh | Hck Nef HTS | Runt-CBFb FRET
CCOC(=O)C1Nc2ccc(C(=O)O)cc2C2C=CCC12 (stereo not given) | nt | nt | -5.2 | nt | nt | nt
Cc1cc2ccccc2cc1CN1CCOCC1 | -1.3 | -3.1 | 3.4 | 20.5 | -0.2 | -1.3
COc1ccc(/C=C2\C(=O)NC(=S)N2C(=O)c2ccc(C)cc2)cc1 | 10.0 | 0.2 | 8.1 | 78.8*[fluorescence artefact?] | 19.4 | 4.2
Cc1ccc(Nc2nnc(SCC(=O)NC3CCS(=O)(=O)C3)s2)c(C)c1 (stereo not given) | -1.9 | -0.9 | 3.1 | -13.1 | 23.8 | -0.6
c1ccc(CN2CCN(C3=Nc4cccc5cccc3c45)CC2)cc1 | -26.0 | -11.9 | -7.2 | -6.3 | 7.0 | -8.5
Cc1nnc(NC(=O)c2c(-c3ccccc3)noc2C)s1 | -3.5 | 3.4 | 2.4 | 1.3 | 1.5 | -0.2
COc1cccc2c(=O)c3c(cnn3C)n(C)c12 | 62.0* | -3.3 | 125.8* | -7.2 | 88.3* | 16.6
Cc1cc(=O)oc2c(CN3CCCC3)c(O)c(Cl)cc12 | nt | nt | 6.5 | nt | nt | nt
CN(C(=O)c1ccco1)c1nc2c(s1)CCCC2 | -0.6 | -15.4 | 3.7 | 5.4 | 1.3 | 2.7
CCOc1ccc(C2C(C#N)=C(N)SC(N)=C2C#N)c(OCC)c1 | 31.7 | -12.8 | 18.9* | -12.4 | 5.4 | 15.2
COC(=O)c1ccc(Oc2c(C(F)(F)F)oc3c(CN4CCN(C)CC4)c(O)ccc3c2=O)cc1 | -30.7 | -17.9 | 39.2* | -4.1 | -1.1 | -9.4
O=C1NC(=S)S/C1=C\c1coc2ccc(O)cc2c1=O | -0.9 | 8.8 | -0.6 | 0.1 | 53.2* | 0.5
COc1cc2ncnc(NCc3ccccc3C)c2cc1OC | 2.0 | -4.7 | -3.7 | 2.9 | 24.9 | -1.9
NC(=O)CCC(NC(=O)c1ccc(Cl)cc1)C(=O)O (stereo not given) | 3.2 | -2.5 | 0.0 | 0.9 | 1.2 | 0.5
CCOCCCn1c(=N)c(S(=O)(=O)c2ccc(C)cc2)cc2c(=O)n3cc(C)ccc3nc21 | nt | nt | 158.2* | nt | nt | nt
C=CCc1cc(/C=C/c2nc(O)c([N+](=O)[O-])c(=O)[nH]2)cc(OC)c1O | 80.5* | -11.0 | 34.5* | 1.1 | 31.5 | 37.5
CCOc1cc(CNCCCN2CCOCC2)cc(Br)c1OCC(=O)Nc1cccc(C(F)(F)F)c1 | 0.5 | 1.8 | 1.1 | 79.3* | 0.4 | 0.1
O=C(NCC(=O)N1CC(O)CC1C(=O)N1CCCC1C(=O)OCc1ccccc1)OCc1ccccc1 (stereo not given) | 0.1 | 11.8 | 0.6 | -1.4 | 0.9 | 0.9
CNc1oc(/C=C/c2ccccc2)nc1C#N | 84.2* | -24.0 | -0.2 | -5.4 | 19.9 | 33.0
COCCCn1c(C(=O)NCCC2=CCCCC2)cc2c(=O)n3cccc(C)c3nc21 | nt | nt | -2.1 | nt | nt | nt
Cc1oc2cc3oc(=O)c(CCC(=O)NC4CC4)c(C)c3cc2c1C | nt | nt | 1.3 | nt | nt | nt
CC(=O)c1sc2nc(-c3ccc(C)cc3)c3c(c2c1N)CCCC3 | 10.3 | -12.0 | 66.4* | -2.5 | 4.5 | 3.0
Cc1ccc(S(=O)(=O)c2cc3c(=O)n4ccccc4nc3n(Cc3ccco3)c2=N)cc1C | -13.8 | 23.5 | 75.8* | 42.6 | 0.4 | 13.9
CCOC(=O)c1cc(C#N)c(SCC(=O)c2cc(C#N)c(SC)nc2C)nc1C | 40.7 | nt | 19.8* | nt | nt | -10.5
NS(=O)(=O)c1ccc(NC2=CC(c3ccc([N+](=O)[O-])cc3)N(c3ccc(S(N)(=O)=O)cc3)C2=O)cc1 (stereo not given) | -6.7 | 3.9 | -4.4 | -5.0 | 29.7 | 5.0
SMILES | Runt-SMMHC FRET | Tb hexokinase | RanGTP-Imp inh | 14-3-3 Bad inh | Hck Nef HTS | Runt-CBFb FRET
CC1=NN(C(C#N)c2ccc(F)cc2)C(C)(C)C1 (stereo not given) | -3.7 | 2.7 | 0.1 | 2.6 | 2.3 | -1.3
Nc1nnc(CCC2CCCCC2)s1 | 0.3 | 6.9 | 0.0 | 18.4 | 7.1 | -0.2
COc1cccc(C(=O)NC2CC3CCCC(C2)N3CC(=O)Nc2ccccc2)c1 (stereo not given) | -1.9 | 20.0 | ? | 83.3*[fluorescence artefact?] | 6.8 | -2.1
COc1cc(CN2CCN(C(=O)CC(C)C)CC2)cc(OC)c1OC | -1.9 | -4.8 | -3.7 | 79.7* | -0.6 | -1.2
Cc1ccc(C(=O)NCC(=O)N2CCC(Cc3ccccc3)CC2)cc1 | nt | nt | -3.3 | nt | nt | nt
CCOC(=O)c1c(NC(=O)CCS(=O)(=O)c2ccccc2)sc2c1CCN(C(C)C)C2 | nt | nt | 127.0* | nt | nt | nt
COc1ccccc1OCCCCN1CCN(c2ccccc2OC)CC1 | -5.8 | 4.2 | -2.9 | 80.6* | -12.9 | -1.2
COc1cc(C2C(C#N)=C(N)Oc3cc(O)ccc32)cc(OC)c1OC (stereo not given) | -19.2 | 1.4 | 68.9* | -9.8 | 1.8 | 12.1
Cc1ccnc(NC(=O)Nc2ccc(Br)cc2Cl)c1 | -4.5 | -0.3 | 1.6 | -5.5 | 4.2 | 2.1
Cc1cc(Br)ccc1NC(=O)CNC(=O)CN(C)Cc1nc2ccccc2c(=O)[nH]1 | 1.7 | -2.5 | 9.2 | 11.0 | 2.3 | 0.2
O=C(c1cccc(N2C(=O)C3C4C=CC(C4)C3C2=O)c1)N1CCN(c2ccccc2Cl)CC1 (stereo not given) | nt | nt | 0.4 | nt | nt | nt
Oc1ccc(N2Cc3ccccc3C2)cc1 | nt | nt | 5.3 | nt | nt | nt
Clc1ccc(/C=C/c2nc3ccccc3[nH]2)cc1 | -4.5 | -30.0 | 5.0 | 11.9 | 3.2 | -1.2
CCN1CCN(c2nc3ccccc3nc2C(C#N)S(=O)(=O)c2ccc(C)cc2)CC1 (stereo not given) | 16.6 | -18.3 | 82.4* | -6.0 | -1.5 | 1.0
CC(=O)C(C)Oc1ccc2c3c(c(=O)oc2c1C)CCCC3 (stereo not given) | 38.5 | -11.4 | 4.4 | nt | 3.5 | 13.9
O=C(Nc1ccccc1)C1=C[C@@H](c2coc3ccccc3c2=O)C[C@@H](OCc2ccc(CO)cc2)O1 | -1.4 | -13.2 | 3.2 | -0.3 | 6.5 | -2.1
COc1cccc(CNC(=O)c2cccc(Br)c2)c1 | -4.4 | 38.3 | 30.4* | -15.7 | 1.0 | -1.1
CCOC(=O)Cn1ccc(NC(=O)COc2ccc(F)cc2F)n1 | nt | nt | -6.7 | nt | nt | nt
CN(C)c1ccc(C(c2ccc(N(C)C)cc2)c2ccc([N+](=O)[O-])cc2)cc1 | 1.1 | -30.6 | 1.3 | -1.5 | 6.8 | 1.1
COC(=O)C1CCN(S(=O)(=O)c2ccc(OC)cc2)CC1 | 1.0 | -4.5 | 1.1 | -10.2 | -1.4 | -1.7
C#CCOCCOCCOCCNc1nc(N2CCN(C(=O)[C@H](Cc3ccc(O)cc3)n3cc(CCO)nn3)CC2)nc(N2CCN(C(=O)[C@H](Cc3ccc(O)cc3)n3cc(CCO)nn3)CC2)n1 | -0.3 | -1.9 | 1.5 | 73.0* | 7.0 | -2.2
COc1cc(C2NC(=O)NC(C)=C2C(=O)OCc2ccc(C)cc2)cc(OC)c1O (stereo not given) | 2.4 | -1.3 | 66.2* | 3.4 | 0.2 | -3.1
